These results are taken from ChEMBL document CHEMBL1137907, “Anticancer activity of 3-O-acyl and alkyl-(-)-epicatechin derivatives” (Bioorg Med Chem Lett, 2004).

One assay has as its system PC-3. In words: In vitro inhibitory concentration against PC-3 cell line in MTT assay was determined after 3 days incubation. It is filed as functional, cell-based. Conditions: Homo sapiens, PC-3, 72 h. An outline of the steps:
(§1)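 MTT viability read-out in 96-well format, per Mosmann's method. Values are means of three experiments.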

Another assay deals with U373 MG. In words: In vitro inhibitory concentration against U373MG cell line in MTT assay was determined after 3 days incubation. Conditions: Homo sapiens, 72 h. It is filed as functional, cell-based, U-373MG ATCC. An outline of the steps: as §1
A further assay deals with SK-OV-3. Nature of the assay: In vitro inhibitory concentration against SKOV3 cell line in MTT assay was determined after 3 days incubation. It is filed as functional, cell-based. The settings on record: Homo sapiens, SK-OV-3, 72 h. A digest of the protocol:
as §1

Regarding `Oc1cc(O)c2c(c1)O[C@H](c1ccc(O)c(O)c1)[C@H](O)C2` [(-)-EPICATECHIN], the IC50 in the assay on PC-3, in the assay on U373 MG and in the assay with SK-OV-3 was > 500 µM each time.
On to `O=C(O[C@@H]1Cc2c(O)cc(O)cc2O[C@@H]1c1ccc(O)c(O)c1)c1cc(F)cc(F)c1`, for which the IC50 in the assay with PC-3 turned out to be 58.7 µM; in the assay on U373 MG, 64.5 µM; with SK-OV-3 it was 78.2 µM.
On the same counts, the results for `COc1cc(C(=O)O[C@@H]2Cc3c(O)cc(O)cc3O[C@@H]2c2ccc(O)c(O)c2)cc(OC)c1OC` are 51.3 µM, 57.2 µM and 50.1 µM.
On the same counts, the results for `O=C(O[C@@H]1Cc2c(O)cc(O)cc2O[C@@H]1c1ccc(O)c(O)c1)c1cc(O)c(O)c(O)c1` [EPICATECHIN GALLATE] are 168 µM, 157 µM and 185 µM.
On the same counts, the results for `O=C(O[C@@H]1Cc2c(O)cc(O)cc2O[C@@H]1c1ccc(O)c(O)c1)c1cc(F)c(F)c(F)c1` are 71.9 µM, 59.2 µM and 61 µM.
Take `O=C(O[C@@H]1Cc2c(O)cc(O)cc2O[C@@H]1c1ccc(O)c(O)c1)c1ccc(OC(F)(F)F)cc1`: the IC50 in the assay with PC-3 stood at 45.2 µM; with U373 MG it was 50.3 µM; in the assay on SK-OV-3, 47.3 µM.
As for `COc1cc(CO[C@@H]2Cc3c(O)cc(O)cc3O[C@@H]2c2ccc(O)c(O)c2)cc(OC)c1OC`, the IC50 with PC-3 is 32.5 µM; in the assay with U373 MG, 29.8 µM; with SK-OV-3, 38.2 µM.
